Test results published in ChEMBL document CHEMBL4325837, “Discovery of novel NO-releasing celastrol derivatives with Hsp90 inhibition and cytotoxic activities” (Eur J Med Chem, 2018).
pIC50: −log10 of the molar value. Active and inactive are the calls of the source. The calls are words filed in the database; no cut-off is given here.

What was measured:
MCF7 = assay: Antiproliferative activity against human MCF7 cells after 48 hrs by MTT assay; format: functional, cell-based; details: MCF7, 48 h
Outline: (§1)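 MTT assay. Cells were seeded at 5.0 × 10⁴ cells/ml in 100 μL per well and grown 24 h. They were then exposed to a range of concentrations for 48 h. MTT (5 mg/ml) was added for 4 h, the supernatant was removed and DMSO was added. OD was read at 570 nm. Assays were run in triplicate and IC50 is reported as mean ± SD, n = 3.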

A549 [1] = assay: Antiproliferative activity against human A549 cells after 48 hrs by MTT assay; format: functional, cell-based; details: A549, 48 h; outline: as §1
HOS = assay: Antiproliferative activity against human HOS cells after 48 hrs by MTT assay; format: functional, cell-based; outline: as §1
HepG2 = assay: Antiproliferative activity against human HepG2 cells after 48 hrs by MTT assay; format: functional, cell-based; details: HepG2, 48 h; outline: as §1
[2] = Drug metabolism in human A549 cells assessed as nitric oxide release at 4 uM measured up to 24 hrs; format: ADME, cell-based; details: a549, 24 h
Outline: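 A549 cells were seeded at 5.0 × 10⁴ cells/ml in 100 μL wells and grown 24 h at 37 °C. Hybrids were added at 4 μM for varying times, with 24 h used for the full set. NO was measured with a Nitrate/Nitrite assay kit against a standard curve, reading OD at 550 nm. Values are the mean of three independent experiments.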

A549 [3] = assay: Induction of apoptosis in human A549 cells assessed as early apoptotic cells at 1.2 uM after 48 hrs by Annexin V-FITC/propidium iodide staining-based flow cytometric analysis (reference value: 0.5%); format: functional
A549 [4] = assay: Induction of apoptosis in human A549 cells assessed as late apoptotic cells at 1.2 uM after 48 hrs by Annexin V-FITC/propidium iodide staining-based flow cytometric analysis (reference value: 0.4%); format: functional
[5] = target: Heat shock protein HSP90 (Homo sapiens) (UniProt P07900+P08238); assay: Inhibition of HSP90 in human A549 cells assessed as decrease in Akt phosphorylation at 2.5 uM after 24 hrs by Western blot analysis; format: cell-based
A549 [6] = assay: Induction of apoptosis in human A549 cells assessed as necrotic cells at 1.2 uM after 48 hrs by Annexin V-FITC/propidium iodide staining-based flow cytometric analysis (reference value: 0.6%); format: functional
A549 [7] = assay: Induction of apoptosis in human A549 cells assessed as viable cells at 1.2 uM after 48 hrs by Annexin V-FITC/propidium iodide staining-based flow cytometric analysis (reference value: 98.5%); format: functional; details: A549, 48 h, read-out: Activity

Row | SMILES | pIC50 (MCF7) | pIC50 (A549 [1]) | pIC50 (HOS) | pIC50 (HepG2) | Drug metabolism [2] | Activity (A549 [3]) | Activity (A549 [4]) | inhibition [5] | Activity (A549 [6]) | viability at 1.2 µM (A549 [7])
1 | CC1=C(O)C(=O)C=C2C1=CC=C1[C@@]2(C)CC[C@@]2(C)[C@@H]3C[C@](C)(C(=O)OCC(C)COc4no[n+]([O-])c4S(=O)(=O)c4ccccc4)CC[C@]3(C)CC[C@]12C (stereo partly specified) | 5.83 | 5.95 | 5.78 | 5.62 | Metabolite_Detected |  |  |  |  | 
2 | CC1=C(O)C(=O)C=C2C1=CC=C1[C@@]2(C)CC[C@@]2(C)[C@@H]3C[C@](C)(C(=O)O)CC[C@]3(C)CC[C@]12C [CELASTROL] | 5.81 | 5.80 to 5.84 | 6.03 | 5.79 |  | 7.8% | 11.2% | Active | 5.2% | 75.8%
3 | CC1=C(O)C(=O)C=C2C1=CC=C1[C@@]2(C)CC[C@@]2(C)[C@@H]3C[C@](C)(C(=O)OCCCO[N+](=O)[O-])CC[C@]3(C)CC[C@]12C | 5.60 | 5.49 | 5.86 | 5.73 | Metabolite_Detected |  |  |  |  | 
4 | CC1=C(O)C(=O)C=C2C1=CC=C1[C@@]2(C)CC[C@@]2(C)[C@@H]3C[C@](C)(C(=O)OCCCCCCO[N+](=O)[O-])CC[C@]3(C)CC[C@]12C | 5.50 | 5.44 | 5.47 | 5.33 |  |  |  |  |  | 
5 | CC1=C(O)C(=O)C=C2C1=CC=C1[C@@]2(C)CC[C@@]2(C)[C@@H]3C[C@](C)(C(=O)OCCCCCO[N+](=O)[O-])CC[C@]3(C)CC[C@]12C | 5.52 | 5.27 | 5.54 | 5.47 |  |  |  |  |  | 
6 | CC1=C(O)C(=O)C=C2C1=CC=C1[C@@]2(C)CC[C@@]2(C)[C@@H]3C[C@](C)(C(=O)OCCCOc4no[n+]([O-])c4S(=O)(=O)c4ccccc4)CC[C@]3(C)CC[C@]12C | 5.67 | 5.54 | 5.73 | 5.34 |  |  |  |  |  | 
